From ChEMBL document CHEMBL4706680, “Small-Molecule HSP27 Inhibitor Abolishes Androgen Receptors in Glioblastoma” (J Med Chem, 2021)
The source made the active and inactive calls. The rule behind the calls is not given here.

How the values were obtained:
[1] = Toxicity in CD1 mouse assessed as decrease in body weight at 80 mg/kg/day, ip administered thrice weekly and measured at day 10; type: organism-based; settings: in vivo, 72 h, time 3 day
Outline: (§1)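 Male CD-1 mice, four per group, given 80 mg/kg in PBS IP three times weekly; vehicle DMSO. Mice were euthanized when toxicity signs appeared, otherwise at day 10. Body weight was recorded at first and last dosing days. Non-fasted cardiac blood was taken after euthanasia for an automated hematology analyzer.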

A 172 = experiment: Antiproliferative activity against human A 172 cells assessed as reduction in cell viability incubated for 48 hrs by MTT assay; type: functional, cell-based; settings: A 172, 48 h
Outline: (§2)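 MTT assay; 3000 cells/well in RPMI 1640 or DMEM with 10% FBS, seeded 24 h, then exposed 48 h to a range of concentrations in DMSO (final ≤0.1%); vehicle controls. MTT 1 mg/mL for 2 h at 37 °C, dye dissolved in DMSO, absorbance 570 nm; eight replicates; IC50 by nonlinear regression.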

[2] = Toxicity in CD1 mouse assessed as acute pain at 80 mg/kg/day, ip administered thrice weekly and measured at day 10; type: organism-based; settings: in vivo, 72 h, time 3 day; outline: as §1
[3] = Toxicity in CD1 mouse assessed as decrease in body weight at 80 mg/kg/day, ip administered thrice weekly and observed at day 5 to 7; type: organism-based; settings: in vivo, 72 h, time 3 day; outline: as §1
U-87 MG = experiment: Antiproliferative activity against human U87 cells assessed as reduction in cell viability incubated for 48 hrs by MTT assay; type: functional, cell-based, U-87MG ATCC; outline: as §2
U-251 = experiment: Antiproliferative activity against human U-251 cells assessed as reduction in cell viability incubated for 48 hrs by MTT assay; type: functional, cell-based; settings: U-251, 48 h; outline: as §2
T98G = experiment: Antiproliferative activity against human T98G cells overexpressing AR assessed as reduction in cell viability incubated for 48 hrs by MTT assay; type: functional, cell-based; outline: as §2
[4] = Toxicity in CD1 mouse assessed as induction of dehydration at 80 mg/kg/day, ip administered thrice weekly and observed at day 5 to 7; type: organism-based; settings: in vivo, 72 h, time 3 day; outline: as §1
[5] = Toxicity in CD1 mouse assessed as effect on neutrophils count at 80 mg/kg/day, ip administered thrice weekly by hematology analyzer; type: organism-based; settings: in vivo, 72 h, time 3 day; outline: as §1
[6] = Toxicity in CD1 mouse assessed as effect on basophil count at 80 mg/kg/day, ip administered thrice weekly by hematology analyzer; type: organism-based; settings: in vivo, 72 h, time 3 day; outline: as §1
[7] = Toxicity in CD1 mouse assessed as effect on hematocrit count at 80 mg/kg/day, ip administered thrice weekly by hematology analyzer; type: organism-based; settings: in vivo, 72 h, time 3 day; outline: as §1
[8] = Toxicity in CD1 mouse assessed as reduction in food consumption at 80 mg/kg/day, ip administered thrice weekly and observed at day 5 to 7; type: organism-based; settings: in vivo, 72 h, time 3 day; outline: as §1
[9] = Toxicity in CD1 mouse assessed as effect on RDW-CV at 80 mg/kg/day, ip administered thrice weekly by hematology analyzer; type: organism-based; settings: in vivo, 72 h, time 3 day; outline: as §1
[10] = Toxicity in CD1 mouse assessed as effect on MCHC count at 80 mg/kg/day, ip administered thrice weekly by hematology analyzer; type: organism-based; settings: in vivo, 72 h, time 3 day; outline: as §1
[11] = Toxicity in CD1 mouse assessed as effect on MCH count at 80 mg/kg/day, ip administered thrice weekly by hematology analyzer; type: organism-based; settings: in vivo, 72 h, time 3 day; outline: as §1
[12] = Toxicity in CD1 mouse assessed as effect on lymphocyte at 80 mg/kg/day, ip administered thrice weekly by hematology analyzer; type: organism-based; settings: in vivo, 72 h, time 3 day; outline: as §1
[13] = Toxicity in CD1 mouse assessed as effect on RBC count at 80 mg/kg/day, ip administered thrice weekly by hematology analyzer; type: organism-based; settings: in vivo, 72 h, time 3 day; outline: as §1
[14] = Toxicity in CD1 mouse assessed as effect on hemoglobin count at 80 mg/kg/day, ip administered thrice weekly by hematology analyzer; type: organism-based; settings: in vivo, 72 h, time 3 day; outline: as §1
[15] = Toxicity in CD1 mouse assessed as effect on WBC count at 80 mg/kg/day, ip administered thrice weekly by hematology analyzer; type: organism-based; settings: in vivo, 72 h, time 3 day; outline: as §1
[16] = Toxicity in CD1 mouse assessed as effect on MCV count at 80 mg/kg/day, ip administered thrice weekly by hematology analyzer; type: organism-based; settings: in vivo, 72 h, time 3 day; outline: as §1
[17] = Toxicity in CD1 mouse assessed as effect on eosinophil count at 80 mg/kg/day, ip administered thrice weekly by hematology analyzer; type: organism-based; settings: in vivo, 72 h, time 3 day; outline: as §1
[18] = Toxicity in CD1 mouse assessed as effect on monocytes at 80 mg/kg/day, ip administered thrice weekly by hematology analyzer; type: organism-based; settings: in vivo, 72 h, time 3 day; outline: as §1
[19] = Toxicity in CD1 mouse assessed as effect on PLT at 80 mg/kg/day, ip administered thrice weekly by hematology analyzer; type: organism-based; settings: in vivo, 72 h, time 3 day; outline: as §1
[20] = Toxicity in CD1 mouse assessed as effect on MPV at 80 mg/kg/day, ip administered thrice weekly by hematology analyzer; type: organism-based; settings: in vivo, 72 h, time 3 day; outline: as §1
[21] = biological target: Heat shock protein beta-1 (Homo sapiens) (UniProt P04792); settings: T98G, dose 10.0 nM, time 12.0 hrs
Sequence of Heat shock protein beta-1 (Homo sapiens) (P04792 whole entry): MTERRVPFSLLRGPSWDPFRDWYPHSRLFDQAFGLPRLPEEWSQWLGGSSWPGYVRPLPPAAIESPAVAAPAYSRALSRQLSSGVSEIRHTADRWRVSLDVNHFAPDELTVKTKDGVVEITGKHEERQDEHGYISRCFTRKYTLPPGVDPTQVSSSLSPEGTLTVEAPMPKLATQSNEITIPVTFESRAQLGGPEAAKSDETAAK

[22] = Dissociation constant, pKa of the compound; type: physicochemical

SMILES	IC50 (A 172)	Activity [3]	IC50 (U-87 MG)	IC50 (U-251)	IC50 (T98G)	Activity [4]	Activity [5]	Activity [6]	Activity [7]	Activity [8]	Activity [9]	Activity [10]	Activity [11]	Activity [12]	Activity [13]	Activity [14]	Activity [15]	Activity [16]	Activity [17]	Activity [18]	also measured
CCS(=O)(=O)Nc1ccc(NC(=O)c2ccc(OC)cc2)cc1OCc1cc(OC)ccc1OC	11.9 nM	Non-Toxic	6.74 nM	6.39 nM	4.87 nM	–	–	–	–	–	–	–	–	–	–	–	–	–	–	–	Activity [1]: Non-Toxic; Activity [2]: Non-Toxic
COc1ccc(C(=O)Nc2ccc(N(C)S(C)(=O)=O)c(OCc3cc(OC)ccc3OC)c2)cc1	3.13 nM	Toxic	3.05 nM	1.57 nM	1.85 nM	Toxic	Non-Toxic	Non-Toxic	Non-Toxic	Toxic	Non-Toxic	Non-Toxic	Non-Toxic	Non-Toxic	Non-Toxic	Non-Toxic	Non-Toxic	Non-Toxic	Non-Toxic	Non-Toxic	Activity [19]: Non-Toxic; Activity [20]: Non-Toxic
C[C@]12CCC(=O)C[C@@H]1CC[C@@H]1[C@@H]2CC[C@]2(C)[C@@H](O)CC[C@@H]12	–	–	–	–	–	–	–	–	–	–	–	–	–	–	–	–	–	–	–	–	inhibition [21]: inactive
CS(=O)(=O)Nc1ccc([N+](=O)[O-])cc1Oc1ccccc1 [NIMESULIDE]	–	–	–	–	–	–	–	–	–	–	–	–	–	–	–	–	–	–	–	–	pKa [22]: 5.93
CCS(=O)(=O)N(C)c1ccc(NC(=O)c2ccc(OC)cc2)cc1OCc1cc(OC)ccc1OC	8.21 nM	Toxic	7.83 nM	6.97 nM	5.71 nM	Toxic	Non-Toxic	Non-Toxic	Non-Toxic	Toxic	Non-Toxic	Non-Toxic	Non-Toxic	Non-Toxic	Non-Toxic	Non-Toxic	Non-Toxic	Non-Toxic	Non-Toxic	Non-Toxic	Activity [19]: Non-Toxic; Activity [20]: Non-Toxic
